From ChEMBL document CHEMBL4673235, “Synthesis and biological evaluation of ethacrynic acid derivatives bearing sulfonamides as potent anti-cancer agents” (Bioorg Med Chem Lett, 2020)

How the values were obtained:
[1] = tested on: HCT-116; assay: Cytotoxicity against human HCT-116 cells assessed as cell viability at 10 uM by CellTiter Glo luminescent assay relative to control; format: functional; settings: read-out: Activity
Method in brief: (§1)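 Single-concentration screen at 10 µM; percentage viability measured by CellTiter-Glo luminescent quantitation of ATP in metabolically active cells.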

[2] = tested on: HL-60; assay: Cytotoxicity against human HL-60 cells assessed as cell viability at 10 uM by CellTiter Glo luminescent assay relative to control; format: functional; settings: read-out: Activity; method in brief: as §1
[3] = tested on: HL-60; assay: Cytotoxicity against human HL-60 cells assessed as reduction in cell viability by CellTiter Glo luminescent assay; format: functional, cell-based
Method in brief: (§2)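 CellTiter-Glo luminescent read-out of cellular ATP, taken as proportional to viable cell number; percentage viability measured and IC50 derived. MRC5 used as normal (non-cancer) line.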

[4] = Selectivity index, ratio of IC50 for human MRC5 cells to IC50 for human HL60 cells by CellTiter Glo luminescent assay; format: toxicity; settings: MRC5 cells versus HL60 cells, read-out: Ratio IC50
[5] = Selectivity index, ratio of IC50 for human MRC5 cells to IC50 for human MCF7 cells by CellTiter Glo luminescent assay; format: toxicity; settings: MRC5 cells versus MCF7 cells, read-out: Ratio IC50
Method in brief: (§3)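 Safety ratio computed as IC50 in MRC5 normal cells divided by IC50 in the cancer line, both from CellTiter-Glo ATP-luminescence viability assays.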

[6] = Selectivity index, ratio of IC50 for human MRC5 cells to IC50 for human HCT-116 cells by CellTiter Glo luminescent assay; format: toxicity; settings: MRC5 cells versus HCT-116 cells, read-out: Ratio IC50; method in brief: as §3
[7] = tested on: PC-3; assay: Cytotoxicity against human PC-3 cells assessed as reduction in cell viability by CellTiter Glo luminescent assay; format: functional, cell-based; method in brief: as §2
[8] = Selectivity index, ratio of IC50 for human MRC5 cells to IC50 for human PC-3 cells by CellTiter Glo luminescent assay; format: toxicity; settings: MRC5 cells versus PC-3 cells, read-out: Ratio IC50; method in brief: as §3
[9] = tested on: MCF7; assay: Cytotoxicity against human MCF7 cells assessed as reduction in cell viability by CellTiter Glo luminescent assay; format: functional, cell-based; method in brief: as §2
[10] = Selectivity index, ratio of IC50 for human MRC5 cells to IC50 for human A549 cells by CellTiter Glo luminescent assay; format: toxicity; settings: MRC5 cells versus A549 cells, read-out: Ratio IC50; method in brief: as §3
[11] = Selectivity index, ratio of IC50 for human MRC5 cells to IC50 for human SK-OV-3 cells by CellTiter Glo luminescent assay; format: toxicity; settings: MRC5 cells versus SK-OV-3 cells, read-out: Ratio IC50; method in brief: as §3
[12] = Selectivity index, ratio of IC50 for human MRC5 cells to IC50 for human U-87 MG cells by CellTiter Glo luminescent assay; format: toxicity; settings: MRC5 cells versus U-87 MG cells, read-out: Ratio IC50; method in brief: as §3
[13] = tested on: A549; assay: Cytotoxicity against human A549 cells assessed as reduction in cell viability by CellTiter Glo luminescent assay; format: functional, cell-based; method in brief: as §2
[14] = tested on: HCT-116; assay: Cytotoxicity against human HCT-116 cells assessed as reduction in cell viability by CellTiter Glo luminescent assay; format: functional, cell-based; method in brief: as §2
[15] = tested on: SK-OV-3; assay: Cytotoxicity against human SK-OV-3 cells assessed as reduction in cell viability by CellTiter Glo luminescent assay; format: functional, cell-based; method in brief: as §2
[16] = tested on: U-87 MG; assay: Cytotoxicity against human U-87 MG cells assessed as reduction in cell viability by CellTiter Glo luminescent assay; format: functional, cell-based, U-87MG ATCC; method in brief: as §2
[17] = tested on: MRC5; assay: Cytotoxicity against human MRC5 cells assessed as reduction in cell viability by CellTiter Glo luminescent assay; format: cell-based; method in brief: as §2

Row | SMILES | viability at 10 µM [1] [%] | viability at 10 µM [2] [%] | IC50 [3] [nM] | also measured
1 | C=C(CC)C(=O)c1ccc(OCC(=O)NC2CCN(S(=O)(=O)c3ccc([N+](=O)[O-])cc3)CC2)c(Cl)c1Cl | 100 | 23 | 2470 | 
2 | C=C(CC)C(=O)c1ccc(OCC(=O)N2CCN(S(=O)(=O)C3CCCCC3)CC2)c(Cl)c1Cl | 100 | 32 | 2320 | 
3 | C=C(CC)C(=O)c1ccc(OCC(=O)NCCNS(C)(=O)=O)c(Cl)c1Cl | 62 | 21 | 940 | 
4 | C=C(CC)C(=O)c1ccc(OCC(=O)N2CCN(S(C)(=O)=O)CC2)c(Cl)c1Cl | 68 | 24 | 3390 | 
5 | C=C(CC)C(=O)c1ccc(OCC(=O)N2CCN(S(=O)(=O)c3ccc([N+](=O)[O-])cc3)CC2)c(Cl)c1Cl | 100 | 24 | 3260 | 
6 | C=C(CC)C(=O)c1ccc(OCC(=O)NCCNS(=O)(=O)c2ccc([N+](=O)[O-])cc2)c(Cl)c1Cl | 59 | 27 | 580 | 
7 | C=C(CC)C(=O)c1ccc(OCC(=O)NC2CCN(S(=O)(=O)c3cc(Cl)ccc3OC)CC2)c(Cl)c1Cl |  | 16 | 700 | selectivity ratio [4]: 1.28; selectivity ratio [5]: 9.27; selectivity ratio [6]: 1.13; IC50 [7]: 76 nM; selectivity ratio [8]: 11.8; IC50 [9]: 97 nM; selectivity ratio [10]: 16.3; selectivity ratio [11]: 6; selectivity ratio [12]: 2.93; IC50 [13]: 55 nM; IC50 [14]: 790 nM; IC50 [15]: 150 nM; IC50 [16]: 307 nM; IC50 [17]: 900 nM
8 | C=C(CC)C(=O)c1ccc(OCC(=O)NC2CCN(S(=O)(=O)c3ccc(OC)cc3OC)CC2)c(Cl)c1Cl | 90 | 11 | 860 | 
9 | C=C(CC)C(=O)c1ccc(OCC(=O)NCCNS(=O)(=O)c2cc(Cl)ccc2OC)c(Cl)c1Cl | 78 | 18 | 1600 | 
10 | C=C(CC)C(=O)c1ccc(OCC(=O)NC2CCN(S(C)(=O)=O)CC2)c(Cl)c1Cl | 73 | 26 | 3330 | 
11 | C=C(CC)C(=O)c1ccc(OCC(=O)NC2CCN(S(=O)(=O)c3ccc(C)cc3)CC2)c(Cl)c1Cl | 100 | 25 | 980 | 
12 | C=C(CC)C(=O)c1ccc(OCC(=O)NCCNS(=O)(=O)c2ccc(C)cc2)c(Cl)c1Cl | 100 | 17 | 2370 | 
13 | C=C(CC)C(=O)c1ccc(OCC(=O)NCCNS(=O)(=O)C2CCCCC2)c(Cl)c1Cl | 91 | 28 | 1340 | 
14 | C=C(CC)C(=O)c1ccc(OCC(=O)NC2CCN(S(=O)(=O)c3ccc(OC)cc3)CC2)c(Cl)c1Cl | 45 | 25 | 630 | selectivity ratio [4]: 6.85; selectivity ratio [5]: 33.8; selectivity ratio [6]: 3.75; IC50 [7]: 112 nM; selectivity ratio [8]: 38.6; IC50 [9]: 128 nM; selectivity ratio [10]: 63.8; selectivity ratio [11]: 14; selectivity ratio [12]: 18.1; IC50 [13]: 67 nM; IC50 [14]: 1150 nM; IC50 [15]: 309 nM; IC50 [16]: 238 nM; IC50 [17]: 4320 nM
